Consider one compound from ChEMBL document CHEMBL4033795, “Design, Synthesis, and Structure-Activity Relationship Study of 2-Oxo-3,4-dihydropyrimido[4,5- d]pyrimidines as New Colony Stimulating Factor 1 Receptor (CSF1R) Kinase Inhibitors” (J Med Chem, 2018).

The target of test [1] is Fibroblast growth factor receptor 3 (Homo sapiens, UniProt P22607). Briefly: Inhibition of cytoplasmic recombinant human His-tagged FGFR3 (399 to 806 residues) expressed in baculovirus using tyr4 peptide as substrate after 1 hr by FRET-based Z'-Lyte assay.
Sequence of Fibroblast growth factor receptor 3 (P22607 whole entry, the tested form may be a part): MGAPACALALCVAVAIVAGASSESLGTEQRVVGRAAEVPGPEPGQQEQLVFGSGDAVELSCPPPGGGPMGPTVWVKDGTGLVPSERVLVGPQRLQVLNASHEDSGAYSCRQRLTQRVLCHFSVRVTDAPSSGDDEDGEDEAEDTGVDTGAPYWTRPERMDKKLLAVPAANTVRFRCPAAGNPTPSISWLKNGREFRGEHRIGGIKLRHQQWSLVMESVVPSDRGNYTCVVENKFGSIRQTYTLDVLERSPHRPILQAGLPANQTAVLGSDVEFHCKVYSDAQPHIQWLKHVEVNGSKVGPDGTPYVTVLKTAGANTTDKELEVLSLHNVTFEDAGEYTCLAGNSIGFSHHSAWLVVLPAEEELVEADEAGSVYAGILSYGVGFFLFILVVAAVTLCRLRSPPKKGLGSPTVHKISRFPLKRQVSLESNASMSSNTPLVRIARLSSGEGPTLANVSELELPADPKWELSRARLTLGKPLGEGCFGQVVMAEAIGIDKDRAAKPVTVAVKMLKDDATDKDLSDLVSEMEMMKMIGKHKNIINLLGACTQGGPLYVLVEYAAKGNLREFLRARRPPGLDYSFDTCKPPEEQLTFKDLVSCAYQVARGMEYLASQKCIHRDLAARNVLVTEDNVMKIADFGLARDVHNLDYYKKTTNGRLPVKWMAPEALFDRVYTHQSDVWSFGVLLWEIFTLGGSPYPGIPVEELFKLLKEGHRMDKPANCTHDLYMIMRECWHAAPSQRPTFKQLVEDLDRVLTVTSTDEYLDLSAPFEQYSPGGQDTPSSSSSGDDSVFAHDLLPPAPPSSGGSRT
In test [2] the target is Fibroblast growth factor receptor 4 (Homo sapiens, UniProt P22455). Briefly: Inhibition of cytoplasmic recombinant human His-tagged FGFR4 ([…] residues) expressed in baculovirus using tyr4 peptide as substrate after 1 hr by FRET-based Z'-Lyte assay.
Sequence of Fibroblast growth factor receptor 4 (P22455 whole entry, the tested form may be a part): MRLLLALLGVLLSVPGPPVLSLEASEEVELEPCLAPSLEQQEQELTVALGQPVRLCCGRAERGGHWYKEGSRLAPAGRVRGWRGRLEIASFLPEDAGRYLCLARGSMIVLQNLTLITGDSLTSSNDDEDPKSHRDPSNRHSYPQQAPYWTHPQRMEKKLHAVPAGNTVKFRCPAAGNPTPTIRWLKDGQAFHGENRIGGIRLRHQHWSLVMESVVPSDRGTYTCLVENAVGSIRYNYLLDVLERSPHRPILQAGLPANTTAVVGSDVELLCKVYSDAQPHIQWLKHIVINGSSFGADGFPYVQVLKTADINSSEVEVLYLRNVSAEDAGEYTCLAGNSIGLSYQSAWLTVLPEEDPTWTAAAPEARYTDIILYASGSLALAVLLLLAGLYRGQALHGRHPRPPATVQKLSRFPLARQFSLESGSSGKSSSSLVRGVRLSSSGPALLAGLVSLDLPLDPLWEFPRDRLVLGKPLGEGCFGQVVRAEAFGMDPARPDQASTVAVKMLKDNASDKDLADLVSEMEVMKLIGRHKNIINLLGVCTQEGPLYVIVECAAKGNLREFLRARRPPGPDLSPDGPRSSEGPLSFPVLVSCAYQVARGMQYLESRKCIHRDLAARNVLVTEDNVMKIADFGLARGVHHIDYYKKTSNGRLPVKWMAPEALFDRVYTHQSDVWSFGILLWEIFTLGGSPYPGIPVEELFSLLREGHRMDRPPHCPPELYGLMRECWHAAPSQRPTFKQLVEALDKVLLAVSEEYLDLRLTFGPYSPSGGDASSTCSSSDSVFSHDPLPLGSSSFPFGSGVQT
The target in test [3] is Vascular endothelial growth factor receptor 2 (Homo sapiens) (UniProt P35968). Briefly: Inhibition of human KDR (R787 to P1253 residues) expressed in mammalian expression system at 100 nM by KINOMEscan assay relative to control.
Sequence of Vascular endothelial growth factor receptor 2 (Homo sapiens) (P35968 whole entry, the tested form may be a part): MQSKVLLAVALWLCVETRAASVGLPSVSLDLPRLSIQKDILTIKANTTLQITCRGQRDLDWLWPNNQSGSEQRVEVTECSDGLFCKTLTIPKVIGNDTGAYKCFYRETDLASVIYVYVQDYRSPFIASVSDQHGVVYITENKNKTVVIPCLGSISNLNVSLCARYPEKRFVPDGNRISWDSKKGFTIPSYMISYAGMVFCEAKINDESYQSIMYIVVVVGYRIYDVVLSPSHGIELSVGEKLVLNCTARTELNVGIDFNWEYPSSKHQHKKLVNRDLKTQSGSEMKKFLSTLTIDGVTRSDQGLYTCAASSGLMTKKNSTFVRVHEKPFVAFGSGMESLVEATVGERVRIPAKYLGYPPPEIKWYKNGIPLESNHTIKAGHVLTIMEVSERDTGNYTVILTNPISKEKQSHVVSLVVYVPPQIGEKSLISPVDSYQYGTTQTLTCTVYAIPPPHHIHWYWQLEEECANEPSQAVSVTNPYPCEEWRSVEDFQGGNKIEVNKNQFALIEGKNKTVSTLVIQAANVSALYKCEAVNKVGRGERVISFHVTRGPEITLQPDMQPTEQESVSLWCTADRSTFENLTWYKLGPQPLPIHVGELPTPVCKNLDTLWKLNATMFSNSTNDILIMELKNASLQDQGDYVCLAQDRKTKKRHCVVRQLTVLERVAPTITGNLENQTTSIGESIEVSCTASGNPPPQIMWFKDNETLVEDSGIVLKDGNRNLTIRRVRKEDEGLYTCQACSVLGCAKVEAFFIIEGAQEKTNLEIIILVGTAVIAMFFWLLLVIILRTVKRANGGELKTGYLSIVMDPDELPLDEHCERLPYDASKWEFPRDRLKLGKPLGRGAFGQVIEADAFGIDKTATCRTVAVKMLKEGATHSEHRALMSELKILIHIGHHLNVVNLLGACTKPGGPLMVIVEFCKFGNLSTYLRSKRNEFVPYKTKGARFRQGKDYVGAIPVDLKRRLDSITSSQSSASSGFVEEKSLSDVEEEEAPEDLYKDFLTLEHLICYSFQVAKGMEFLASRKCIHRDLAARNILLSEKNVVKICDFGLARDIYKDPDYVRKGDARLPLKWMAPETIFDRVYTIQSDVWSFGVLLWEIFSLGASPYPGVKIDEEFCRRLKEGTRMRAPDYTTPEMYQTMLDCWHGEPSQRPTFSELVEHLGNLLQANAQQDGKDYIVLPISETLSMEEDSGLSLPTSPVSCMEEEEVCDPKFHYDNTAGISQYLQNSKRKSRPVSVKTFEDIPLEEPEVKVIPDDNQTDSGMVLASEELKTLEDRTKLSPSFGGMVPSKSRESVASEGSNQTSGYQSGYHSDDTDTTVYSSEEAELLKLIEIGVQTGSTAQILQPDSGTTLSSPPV
Test [4] addresses Tyrosine-protein kinase Lyn (Homo sapiens) (UniProt P07948). Put plainly: Inhibition of recombinant human LYN-A expressed in bacterial expression system at 100 nM by KINOMEscan assay relative to control.
Test [5] has the same target. Put plainly: Inhibition of recombinant human LYN-B expressed in bacterial expression system at 100 nM by KINOMEscan assay relative to control.
In test [6] the target is T1, Macrophage colony-stimulating factor 1 receptor (Mus musculus) (UniProt P09581).
T1 sequence (whole entry): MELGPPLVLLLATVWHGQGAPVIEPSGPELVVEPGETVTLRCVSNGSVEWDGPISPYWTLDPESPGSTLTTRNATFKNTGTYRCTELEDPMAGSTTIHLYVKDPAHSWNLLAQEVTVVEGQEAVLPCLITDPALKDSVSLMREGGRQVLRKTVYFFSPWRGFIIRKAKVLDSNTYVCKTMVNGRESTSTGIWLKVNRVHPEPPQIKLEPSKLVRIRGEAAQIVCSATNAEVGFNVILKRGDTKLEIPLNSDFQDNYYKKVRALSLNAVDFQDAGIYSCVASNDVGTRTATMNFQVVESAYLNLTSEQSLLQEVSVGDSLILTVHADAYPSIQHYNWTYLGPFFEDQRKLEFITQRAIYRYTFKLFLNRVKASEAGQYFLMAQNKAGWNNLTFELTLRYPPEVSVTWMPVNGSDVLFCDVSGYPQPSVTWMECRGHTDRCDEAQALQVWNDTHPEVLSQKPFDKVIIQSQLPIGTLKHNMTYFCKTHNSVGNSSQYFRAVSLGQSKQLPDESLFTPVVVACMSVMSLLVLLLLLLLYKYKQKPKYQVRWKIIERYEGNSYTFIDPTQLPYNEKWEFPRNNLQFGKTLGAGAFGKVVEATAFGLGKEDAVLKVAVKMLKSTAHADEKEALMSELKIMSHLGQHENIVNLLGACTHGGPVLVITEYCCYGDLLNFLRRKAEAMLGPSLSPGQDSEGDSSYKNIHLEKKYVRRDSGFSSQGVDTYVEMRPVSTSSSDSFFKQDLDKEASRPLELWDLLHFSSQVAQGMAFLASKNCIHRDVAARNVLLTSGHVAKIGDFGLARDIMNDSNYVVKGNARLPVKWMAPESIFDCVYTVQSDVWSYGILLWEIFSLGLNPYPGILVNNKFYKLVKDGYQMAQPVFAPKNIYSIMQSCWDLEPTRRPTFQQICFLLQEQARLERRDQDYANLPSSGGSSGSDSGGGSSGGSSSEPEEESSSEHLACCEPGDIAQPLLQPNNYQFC
Put plainly: Inhibition of CSF1R phosphorylation in mouse RAW264.7 cells preincubated for 6 hrs followed by CSF1 stimulation for 20 mins by Western blot analysis. The format is cell-based. In a few lines:
(§1)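 RAW264.7 cells were seeded, incubated overnight and treated 6 h with graded compound concentrations, then stimulated 20 min with CSF-1 (50 ng/mL). Lysates were run on 8−12% SDS-PAGE and immunoblotted for p-CSF1R (Tyr723), CSF1R, p-AKT, AKT and GAPDH. Bands were quantified and normalized to GAPDH. Mean ± SEM of at least three experiments.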
For orientation: In western blotting, separated proteins are transferred to a membrane and probed.

Test [7] deals with T1, Macrophage colony-stimulating factor 1 receptor (Mus musculus). Put plainly: Inhibition of CSF1R phosphorylation in mouse RAW264.7 cells at 80 nM preincubated for 6 hrs followed by CSF1 stimulation for 20 mins by Western blot analysis relative to control. The format is cell-based. The procedure, abridged:
as §1

Test [8] relates to RAW264.7. Put plainly: Antimigratory activity against mouse RAW264.7 cells assessed as inhibition of human LNCaP-MDV-CM mediated macrophage migration at 2.5 uM after 24 hrs by crystal violet staining based transwell assay relative to control. The format is functional. As to conditions: RAW264.7, 24 h. In a few lines: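 RAW264.7 cells, (2−4) × 10^5, were placed serum-free in the upper insert of a transwell. The lower chamber held conditioned medium from LNCaP cells grown 48 h in 10% FBS RPMI 1640 with 10 μM MDV3100 or DMSO. Compound at 0.625–5.0 μM was added to the top chamber for 24 h at 37 °C. Migrated cells were fixed in methanol, stained with 0.25% crystal violet and counted in six random fields at 200×. Three independent experiments.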

For test [9], the system named is RAW264.7. Briefly: Downregulation of IL10 mRNA expression in mouse RAW264.7 cells after 48 hrs by qRT-PCR analysis relative to DMSO. Format: functional, cell-based. The procedure, abridged: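 RAW264.7 macrophages were treated 48 h with compound at 0.08, 0.4 or 2.0 μM, or DMSO vehicle. Total RNA was extracted with TRIzol and transcripts were quantified by qRT-PCR using gene-specific primers. Run three times, each in triplicate.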

For test [10], the species on record is Homo sapiens. Put plainly: Selectivity ratio of IC50 for recombinant human wild type GST-tagged EGFR cytoplasmic domain (668 to 1210 residues) expressed in baculovirus to IC50 for recombinant human His-tagged CSF1R cytoplasmic domain (538 to 910 residues) expressed in baculovirus. In a few lines:
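Z′-Lyte FRET assay with CSF1R or EGFR and 2 μM Tyr4 peptide substrate in 1× kinase buffer. ATP was supplied as a 100 μM solution, a stock and not the final concentration. Compounds were 3-fold serially diluted in DMSO. Reaction ran 1 h at room temperature, followed by 1 h development and a stop reagent. Phospho-peptide, no-ATP and DMSO controls were included. IC50 by curve fitting; mean of at least three independent experiments.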

Test [11] is filed under the species Homo sapiens. Put plainly: Selectivity ratio of IC50 for recombinant human His-tagged FLT3 (564 to 958 residues) expressed in baculovirus to IC50 for recombinant human His-tagged CSF1R cytoplasmic domain (538 to 910 residues) expressed in baculovirus.

The IC50 is the midpoint of a concentration-inhibition curve. A word on the inhibition: it is the drop in the measured response relative to a control, in per cent.

Bounds are passed on as bounds.

Sequence of Tyrosine-protein kinase Lyn (Homo sapiens) (P07948 2-512 limits assumed): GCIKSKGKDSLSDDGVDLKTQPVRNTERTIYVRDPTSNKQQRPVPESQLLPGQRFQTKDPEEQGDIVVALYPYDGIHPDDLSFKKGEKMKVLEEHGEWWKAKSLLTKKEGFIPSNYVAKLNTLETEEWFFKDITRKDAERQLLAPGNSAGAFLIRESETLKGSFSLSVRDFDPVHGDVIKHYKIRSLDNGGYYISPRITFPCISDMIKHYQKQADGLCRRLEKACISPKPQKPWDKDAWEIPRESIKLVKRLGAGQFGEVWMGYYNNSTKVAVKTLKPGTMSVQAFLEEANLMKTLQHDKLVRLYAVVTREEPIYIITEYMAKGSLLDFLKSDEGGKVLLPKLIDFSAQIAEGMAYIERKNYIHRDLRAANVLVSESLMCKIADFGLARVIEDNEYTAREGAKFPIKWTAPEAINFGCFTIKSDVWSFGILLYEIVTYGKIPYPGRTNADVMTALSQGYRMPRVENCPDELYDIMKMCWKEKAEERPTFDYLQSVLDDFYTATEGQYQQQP

In the case of `CCC(=O)N1CC[C@H](N2C(=O)N(c3cc(OC)ccc3Cl)Cc3cnc(Nc4ccc(N5CCN(C6COC6)CC5)c(C)c4)nc32)C1`, the IC50 was 40.2 nM in test [1] and 167 nM in test [2]. The inhibition in test [3] was more than 90%; in test [4], more than 90%; in test [5], more than 90%; in test [6], “Dose-dependent effect”; in test [7], 50%. Also, in the test with RAW264.7 [8], the inhibition at 2.5 µM was found to be 60.6%. The Activity entry in the test on RAW264.7 [9] is “Dose-dependent effect”. In addition, the Ratio IC50 in the test listed under Homo sapiens [10] was 120; in the test filed under Homo sapiens [11], 10 to 35.
